Experimental data as given in the M2OR odorant receptor database.

Key:
Details in all cases: stereoisomer not certain
OR5H1 (Homo sapiens) = OR5H1 (Homo sapiens) (UniProt A6NKK0)
Procedure, shortened: (§1)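 Whether a receptor–molecule pair is responsive (active) rests on the original authors' judgment that its measured signal was statistically different from baseline. Pairs without that judgment are non-responsive (inactive). Sources used varied assay methods, commonly transient luciferase assays in mammalian cell lines.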

OR5H1 F17L A30T H56Q = tested on: OR5H1 F17L A30T H56Q
Procedure, shortened: as §1

OR5H1 T181N = tested on: OR5H1 T181N
Procedure, shortened: as §1

OR5H14 (Homo sapiens) = OR5H14 (Homo sapiens) (UniProt A6NHG9)
Procedure, shortened: as §1

OR5H15 (Homo sapiens) = OR5H15 (Homo sapiens) (UniProt A6NDH6)
Procedure, shortened: as §1

OR5H1 = tested on: OR5H1
Procedure, shortened: as §1

OR5H2 = tested on: OR5H2
Procedure, shortened: as §1

OR5H6 (Homo sapiens) = OR5H6 (Homo sapiens) (UniProt Q8NGV6)
Procedure, shortened: as §1

OR5I1 (Homo sapiens) = OR5I1 (Homo sapiens) (UniProt Q13606)
Procedure, shortened: as §1

OR5J2 (Homo sapiens) = OR5J2 (Homo sapiens) (UniProt Q8NH18)
Procedure, shortened: as §1

OR5K1 (Homo sapiens) = biological target: T1, OR5K1 (Homo sapiens) (UniProt Q8NHB7)
T1 sequence (whole entry): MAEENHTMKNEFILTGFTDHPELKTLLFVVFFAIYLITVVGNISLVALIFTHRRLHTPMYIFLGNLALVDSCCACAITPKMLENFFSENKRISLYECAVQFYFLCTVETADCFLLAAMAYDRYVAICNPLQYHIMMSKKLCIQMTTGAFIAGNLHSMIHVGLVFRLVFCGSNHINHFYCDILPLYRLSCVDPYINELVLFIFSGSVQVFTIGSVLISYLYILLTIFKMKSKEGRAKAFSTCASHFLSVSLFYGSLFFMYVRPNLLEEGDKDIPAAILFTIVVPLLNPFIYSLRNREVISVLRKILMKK
Procedure, shortened: as §1

OR5K2 (Homo sapiens) = OR5K2 (Homo sapiens) (UniProt Q8NHB8)
Procedure, shortened: as §1

OR5K2 L197M = tested on: OR5K2 L197M
Procedure, shortened: as §1

OR5K3 (Homo sapiens) = OR5K3 (Homo sapiens) (UniProt A6NET4)
Procedure, shortened: as §1

OR5K4 (Homo sapiens) = OR5K4 (Homo sapiens) (UniProt A6NMS3)
Procedure, shortened: as §1

OR5L1 (Homo sapiens) = OR5L1 (Homo sapiens) (UniProt Q8NGL2)
Procedure, shortened: as §1

OR5L2 (Homo sapiens) = OR5L2 (Homo sapiens) (UniProt Q8NGL0)
Procedure, shortened: as §1

OR5M1 (Homo sapiens) = OR5M1 (Homo sapiens) (UniProt Q8NGP8)
Procedure, shortened: as §1

OR5G3 (Homo sapiens) = OR5G3 (Homo sapiens) (UniProt P0C626)
Procedure, shortened: as §1

OR5H8 (Homo sapiens) = OR5H8 (Homo sapiens) (UniProt P0DN80)
Procedure, shortened: as §1

Measured: odorant receptor agonist call;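 note: active if original authors judged signal statistically different from baseline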

OR5K4 (Homo sapiens), sequence (A6NMS3 whole entry): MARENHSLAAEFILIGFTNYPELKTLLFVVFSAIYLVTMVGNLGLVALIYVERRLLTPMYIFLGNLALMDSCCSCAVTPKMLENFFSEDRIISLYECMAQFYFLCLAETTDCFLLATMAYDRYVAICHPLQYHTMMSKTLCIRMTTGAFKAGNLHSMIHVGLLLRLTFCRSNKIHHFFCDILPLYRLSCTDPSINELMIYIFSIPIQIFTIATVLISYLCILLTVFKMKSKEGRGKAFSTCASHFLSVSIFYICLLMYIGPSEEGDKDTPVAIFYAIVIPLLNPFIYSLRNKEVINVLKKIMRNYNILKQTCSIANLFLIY
OR5K2 (Homo sapiens), sequence (Q8NHB8 whole entry): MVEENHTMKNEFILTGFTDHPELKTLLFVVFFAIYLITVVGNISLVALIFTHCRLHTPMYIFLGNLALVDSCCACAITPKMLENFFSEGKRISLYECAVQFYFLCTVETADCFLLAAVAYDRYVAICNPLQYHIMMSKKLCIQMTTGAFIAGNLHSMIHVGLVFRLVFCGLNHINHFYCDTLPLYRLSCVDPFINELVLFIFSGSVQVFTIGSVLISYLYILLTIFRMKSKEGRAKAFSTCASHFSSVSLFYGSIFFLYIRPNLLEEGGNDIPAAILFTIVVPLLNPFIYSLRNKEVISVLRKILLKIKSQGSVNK
OR5I1 (Homo sapiens), sequence (Q13606 whole entry): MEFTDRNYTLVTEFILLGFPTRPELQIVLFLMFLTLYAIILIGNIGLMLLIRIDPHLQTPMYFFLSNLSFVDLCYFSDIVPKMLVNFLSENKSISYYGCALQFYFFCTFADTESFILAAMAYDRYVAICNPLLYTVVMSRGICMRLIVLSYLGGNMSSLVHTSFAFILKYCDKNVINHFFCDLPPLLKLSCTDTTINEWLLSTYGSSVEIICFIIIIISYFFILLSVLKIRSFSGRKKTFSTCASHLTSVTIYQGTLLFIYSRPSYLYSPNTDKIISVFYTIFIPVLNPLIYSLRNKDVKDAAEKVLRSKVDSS
OR5H15 (Homo sapiens), sequence (A6NDH6 whole entry): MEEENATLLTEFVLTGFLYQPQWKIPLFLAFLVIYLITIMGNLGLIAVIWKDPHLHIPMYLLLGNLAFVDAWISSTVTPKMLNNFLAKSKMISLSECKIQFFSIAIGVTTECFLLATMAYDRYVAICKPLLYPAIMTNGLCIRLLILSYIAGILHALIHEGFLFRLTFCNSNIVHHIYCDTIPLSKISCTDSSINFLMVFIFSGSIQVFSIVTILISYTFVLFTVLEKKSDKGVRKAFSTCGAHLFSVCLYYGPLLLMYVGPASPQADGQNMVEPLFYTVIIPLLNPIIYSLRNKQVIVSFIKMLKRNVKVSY
OR5H6 (Homo sapiens), sequence (Q8NGV6 whole entry): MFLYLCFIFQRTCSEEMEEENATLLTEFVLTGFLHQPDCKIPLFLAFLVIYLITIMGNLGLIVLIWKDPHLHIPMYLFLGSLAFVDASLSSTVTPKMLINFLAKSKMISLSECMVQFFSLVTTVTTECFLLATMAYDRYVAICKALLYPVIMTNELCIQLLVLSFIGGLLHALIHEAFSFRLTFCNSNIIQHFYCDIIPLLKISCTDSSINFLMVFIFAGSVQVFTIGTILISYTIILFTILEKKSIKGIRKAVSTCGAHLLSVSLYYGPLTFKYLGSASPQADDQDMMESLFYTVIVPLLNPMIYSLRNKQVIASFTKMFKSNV
OR5L1 (Homo sapiens), sequence (Q8NGL2 whole entry): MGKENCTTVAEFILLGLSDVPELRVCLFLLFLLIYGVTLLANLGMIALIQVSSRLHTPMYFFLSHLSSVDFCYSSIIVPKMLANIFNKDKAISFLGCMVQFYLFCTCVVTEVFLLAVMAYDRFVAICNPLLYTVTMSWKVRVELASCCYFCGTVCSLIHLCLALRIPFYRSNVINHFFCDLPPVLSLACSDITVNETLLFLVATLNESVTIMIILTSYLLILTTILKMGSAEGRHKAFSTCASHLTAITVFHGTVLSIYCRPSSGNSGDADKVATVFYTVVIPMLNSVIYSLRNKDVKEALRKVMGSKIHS
OR5H2, sequence (as listed by the source): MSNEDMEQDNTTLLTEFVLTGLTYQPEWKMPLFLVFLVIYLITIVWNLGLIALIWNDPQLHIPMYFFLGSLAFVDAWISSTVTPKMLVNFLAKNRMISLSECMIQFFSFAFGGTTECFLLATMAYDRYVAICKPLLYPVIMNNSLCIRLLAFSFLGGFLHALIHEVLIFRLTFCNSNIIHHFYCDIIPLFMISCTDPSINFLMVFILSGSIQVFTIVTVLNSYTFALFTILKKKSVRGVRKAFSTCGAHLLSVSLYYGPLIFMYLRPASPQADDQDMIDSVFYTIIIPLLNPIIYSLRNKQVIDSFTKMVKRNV
OR5J2 (Homo sapiens), sequence (Q8NH18 whole entry): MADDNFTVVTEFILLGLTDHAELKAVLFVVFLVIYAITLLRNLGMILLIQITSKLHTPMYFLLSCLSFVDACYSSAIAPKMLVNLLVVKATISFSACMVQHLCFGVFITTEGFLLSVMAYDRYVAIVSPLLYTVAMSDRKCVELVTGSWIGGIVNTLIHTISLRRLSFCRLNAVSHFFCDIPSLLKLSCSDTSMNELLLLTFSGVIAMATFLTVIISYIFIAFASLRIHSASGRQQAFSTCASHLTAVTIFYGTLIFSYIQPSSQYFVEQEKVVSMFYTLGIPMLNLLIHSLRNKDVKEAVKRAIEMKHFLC
OR5K3 (Homo sapiens), sequence (A6NET4 whole entry): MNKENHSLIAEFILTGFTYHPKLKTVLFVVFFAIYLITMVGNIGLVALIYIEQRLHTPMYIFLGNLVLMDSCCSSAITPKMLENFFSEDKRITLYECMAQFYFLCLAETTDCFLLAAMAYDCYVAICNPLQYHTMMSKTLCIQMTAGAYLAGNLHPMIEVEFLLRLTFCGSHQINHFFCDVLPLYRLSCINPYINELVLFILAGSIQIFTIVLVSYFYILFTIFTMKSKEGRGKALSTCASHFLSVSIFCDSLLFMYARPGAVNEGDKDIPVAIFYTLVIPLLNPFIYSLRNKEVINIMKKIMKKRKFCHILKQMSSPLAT
OR5H14 (Homo sapiens), sequence (A6NHG9 whole entry): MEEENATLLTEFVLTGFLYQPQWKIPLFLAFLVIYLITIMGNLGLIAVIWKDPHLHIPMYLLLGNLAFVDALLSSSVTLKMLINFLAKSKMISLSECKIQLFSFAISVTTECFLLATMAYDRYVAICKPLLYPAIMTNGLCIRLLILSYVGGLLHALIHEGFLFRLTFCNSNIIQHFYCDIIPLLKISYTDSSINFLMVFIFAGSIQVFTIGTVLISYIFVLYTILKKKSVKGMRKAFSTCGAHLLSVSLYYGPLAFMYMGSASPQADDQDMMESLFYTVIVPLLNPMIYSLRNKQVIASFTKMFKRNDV
OR5M1 (Homo sapiens), sequence (Q8NGP8 whole entry): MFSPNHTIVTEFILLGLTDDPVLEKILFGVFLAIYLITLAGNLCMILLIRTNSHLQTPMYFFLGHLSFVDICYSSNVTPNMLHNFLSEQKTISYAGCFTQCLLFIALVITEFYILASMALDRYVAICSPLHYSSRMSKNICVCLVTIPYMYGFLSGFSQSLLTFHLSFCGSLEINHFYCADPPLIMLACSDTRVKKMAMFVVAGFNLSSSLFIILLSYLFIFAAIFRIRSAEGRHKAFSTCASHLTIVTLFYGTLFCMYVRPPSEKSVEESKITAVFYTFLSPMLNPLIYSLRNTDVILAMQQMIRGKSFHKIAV
OR5H8 (Homo sapiens), sequence (P0DN80 whole entry): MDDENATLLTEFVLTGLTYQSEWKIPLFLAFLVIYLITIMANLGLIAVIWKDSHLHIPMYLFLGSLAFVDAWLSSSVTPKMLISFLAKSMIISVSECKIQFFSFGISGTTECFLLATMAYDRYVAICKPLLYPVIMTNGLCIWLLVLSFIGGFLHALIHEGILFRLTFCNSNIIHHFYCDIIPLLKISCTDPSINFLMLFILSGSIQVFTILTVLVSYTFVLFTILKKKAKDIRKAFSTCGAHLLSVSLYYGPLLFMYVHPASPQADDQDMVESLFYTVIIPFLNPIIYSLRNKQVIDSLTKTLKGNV
OR5G3 (Homo sapiens), sequence (P0C626 whole entry): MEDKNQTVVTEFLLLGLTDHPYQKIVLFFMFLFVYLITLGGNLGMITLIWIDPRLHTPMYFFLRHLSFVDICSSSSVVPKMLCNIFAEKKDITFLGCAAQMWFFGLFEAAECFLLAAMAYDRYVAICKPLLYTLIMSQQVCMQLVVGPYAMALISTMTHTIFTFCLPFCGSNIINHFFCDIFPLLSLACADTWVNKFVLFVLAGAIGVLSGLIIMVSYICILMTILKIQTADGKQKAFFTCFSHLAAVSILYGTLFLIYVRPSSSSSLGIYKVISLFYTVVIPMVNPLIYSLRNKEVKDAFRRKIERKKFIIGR
OR5L2 (Homo sapiens), sequence (Q8NGL0 whole entry): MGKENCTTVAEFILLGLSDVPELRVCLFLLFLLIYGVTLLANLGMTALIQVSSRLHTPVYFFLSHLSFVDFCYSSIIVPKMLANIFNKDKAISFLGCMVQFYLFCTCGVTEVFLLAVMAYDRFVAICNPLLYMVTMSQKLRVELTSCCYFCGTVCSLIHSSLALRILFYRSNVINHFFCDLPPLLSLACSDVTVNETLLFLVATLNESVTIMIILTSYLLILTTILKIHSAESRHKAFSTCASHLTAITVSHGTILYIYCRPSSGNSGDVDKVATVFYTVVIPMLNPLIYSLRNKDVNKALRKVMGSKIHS
OR5K2 L197M, sequence (as listed by the source, stated change not applied): as the sequence (Q8NHB8 whole entry) above, with L197M counted along it

C=CCOC(=O)Cc1ccccc1
inactive: OR5H1 (Homo sapiens) | OR5H1 F17L A30T H56Q | OR5H1 T181N | OR5H14 (Homo sapiens) | OR5H15 (Homo sapiens) | OR5H1 | OR5H2 | OR5H6 (Homo sapiens) | OR5I1 (Homo sapiens) | OR5J2 (Homo sapiens) | OR5K1 (Homo sapiens) | OR5K2 (Homo sapiens) | OR5K2 L197M | OR5K3 (Homo sapiens) | OR5K4 (Homo sapiens) | OR5L1 (Homo sapiens) | OR5L2 (Homo sapiens) | OR5M1 (Homo sapiens)

SCc1ccco1
inactive: OR5K1 (Homo sapiens)

COc1ccc(C=O)cc1
inactive: OR5K1 (Homo sapiens)

NCC(=O)c1ccccc1
inactive: OR5K1 (Homo sapiens)

Cc1ccc(O)c(C)c1
inactive: OR5K1 (Homo sapiens)

Cc1ccccc1O
inactive: OR5K1 (Homo sapiens)

C=CCc1ccc(OC)cc1
inactive: OR5K1 (Homo sapiens)

Cc1c([N+](=O)[O-])c(C)c([N+](=O)[O-])c(C(C)(C)C)c1[N+](=O)[O-]
inactive: OR5G3 (Homo sapiens) | OR5H14 (Homo sapiens) | OR5H15 (Homo sapiens) | OR5H2 | OR5H6 (Homo sapiens) | OR5H8 (Homo sapiens) | OR5I1 (Homo sapiens) | OR5J2 (Homo sapiens) | OR5K2 (Homo sapiens) | OR5K3 (Homo sapiens) | OR5K4 (Homo sapiens) | OR5L1 (Homo sapiens) | OR5M1 (Homo sapiens)

O=Cc1ccc2c(c1)OCO2
inactive: OR5K1 (Homo sapiens)

C=CCSSCC=C
inactive: OR5K1 (Homo sapiens)

CSSC
inactive: OR5K1 (Homo sapiens)

CCOC(=O)Cc1ccccc1
inactive: OR5K1 (Homo sapiens)
